Experimental data as given in PMC4019989 (Clinical cancer research : an official journal of the …, 2009).
Like-named read-outs stand apart in the source and are kept apart here.

Columns and labels:
[1] = tested on: patients with relapsed or refractory hematologic malignancies; experiment: Phase 1 dose escalation: adverse events, DLT, MTD; type: in vivo
[2] = tested on: relapsed or refractory hematologic malignancies; experiment: Antitumor activity; type: in vivo, human
In short: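 Relapsed/refractory MM, NHL, Hodgkin's or Waldenström's patients got the test compound as an i.v. push over 1–2 min on days 1–5, then 9 d rest (14-d cycles). Doses were 1.2–20 mg/m2, escalated in cohorts of three, continued until unacceptable toxicity or progression. Response used EBMT criteria (MM) and International Working Group criteria (NHL, Hodgkin's). For Waldenström's: complete = total resolution, partial = >50% resolution with no new disease.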

[3] = tested on: chymotrypsin-like activity of the proteasome; conditions: rats; i.v. for 5 consecutive days; multiple tissues; well tolerated; cited from earlier work
[4] = tested on: chymotrypsin-like activity of the proteasome; conditions: monkeys; i.v. for 5 consecutive days; multiple tissues; well tolerated; cited from earlier work
[5] = tested on: primary acute myeloid leukemia blasts; conditions: tested at nanomolar levels (0.1-100 nmol/L); cited from earlier work
[6] = preclinical studies; cited from earlier work
[7] = tested on: bortezomib-resistant MM cell lines; conditions: bortezomib-resistant MM cell lines and patient samples; cited from earlier work

SMILES: CC(C)C[C@H](NC(=O)[C@H](CCc1ccccc1)NC(=O)CN1CCOCC1)C(=O)N[C@@H](Cc1ccccc1)C(=O)N[C@@H](CC(C)C)C(=O)[C@@]1(C)CO1 [carfilzomib]
- Adverse event Fatigue, All Grades ([1]; human, in vivo): 14 (48) n (%)
- Adverse event Fatigue, Grade 1 ([1]; human, in vivo): 10 (35) n (%)
- Adverse event Fatigue, Grade 2 ([1]; human, in vivo): 3 (10) n (%)
- Adverse event Fatigue, Grade 3 ([1]; human, in vivo): 1 (3) n (%)
- Adverse event Fatigue, Grade 4 ([1]; human, in vivo): 0 (0) n (%)
- Adverse event Headache, All Grades ([1]; human, in vivo): 7 (24) n (%)
- Adverse event Headache, Grade 1 ([1]; human, in vivo): 7 (24) n (%)
- Adverse event Headache, Grade 2 ([1]; human, in vivo): 0 (0) n (%)
- Adverse event Headache, Grade 3 ([1]; human, in vivo): 0 (0) n (%)
- Adverse event Headache, Grade 4 ([1]; human, in vivo): 0 (0) n (%)
- Adverse event Hypoesthesia, All Grades ([1]; human, in vivo): 8 (28) n (%)
- Adverse event Hypoesthesia, Grade 1 ([1]; human, in vivo): 5 (17) n (%)
- Adverse event Hypoesthesia, Grade 2 ([1]; human, in vivo): 3 (10) n (%)
- Adverse event Hypoesthesia, Grade 3 ([1]; human, in vivo): 0 (0) n (%)
- Adverse event Hypoesthesia, Grade 4 ([1]; human, in vivo): 0 (0) n (%)
- Adverse event Nausea, All Grades ([1]; human, in vivo): 14 (48) n (%)
- Adverse event Nausea, Grade 1 ([1]; human, in vivo): 11 (38) n (%)
- Adverse event Nausea, Grade 2 ([1]; human, in vivo): 3 (10) n (%)
- Adverse event Nausea, Grade 3 ([1]; human, in vivo): 0 (0) n (%)
- Adverse event Nausea, Grade 4 ([1]; human, in vivo): 0 (0) n (%)
- Adverse event Paresthesia, All Grades ([1]; human, in vivo): 6 (21) n (%)
- Adverse event Paresthesia, Grade 1 ([1]; human, in vivo): 4 (14) n (%)
- Adverse event Paresthesia, Grade 2 ([1]; human, in vivo): 2 (7) n (%)
- Adverse event Paresthesia, Grade 3 ([1]; human, in vivo): 0 (0) n (%)
- Adverse event Paresthesia, Grade 4 ([1]; human, in vivo): 0 (0) n (%)
- Adverse event Peripheral edema, All Grades ([1]; human, in vivo): 7 (24) n (%)
- Adverse event Peripheral edema, Grade 1 ([1]; human, in vivo): 7 (24) n (%)
- Adverse event Peripheral edema, Grade 2 ([1]; human, in vivo): 0 (0) n (%)
- Adverse event Peripheral edema, Grade 3 ([1]; human, in vivo): 0 (0) n (%)
- Adverse event Peripheral edema, Grade 4 ([1]; human, in vivo): 0 (0) n (%)
- Adverse event Pyrexia, All Grades ([1]; human, in vivo): 8 (28) n (%)
- Grade 3 and 4 adverse events: ALT increased, Grade 3 ([1]; human, in vivo): 1 (3) n (%)
- Grade 3 and 4 adverse events: ALT increased, Grade 4 ([1]; human, in vivo): 0 (0) n (%)
- Grade 3 and 4 adverse events: Acute bronchitis, Grade 3 ([1]; human, in vivo): 1 (3) n (%)
- Grade 3 and 4 adverse events: Acute bronchitis, Grade 4 ([1]; human, in vivo): 0 (0) n (%)
- Grade 3 and 4 adverse events: Acute bronchitis, Grades 3-4 ([1]; human, in vivo): 1 (3) n (%)
- Grade 3 and 4 adverse events: Alkaline phosphatase increased, Grade 3 ([1]; human, in vivo): 1 (3) n (%)
- Grade 3 and 4 adverse events: Alkaline phosphatase increased, Grade 4 ([1]; human, in vivo): 0 (0) n (%)
- Grade 3 and 4 adverse events: Alkaline phosphatase increased, Grades 3-4 ([1]; human, in vivo): 1 (3) n (%)
- Grade 3 and 4 adverse events: Anemia, Grade 3 ([1]; human, in vivo): 1 (3) n (%)
- Grade 3 and 4 adverse events: Anemia, Grade 4 ([1]; human, in vivo): 0 (0) n (%)
- Grade 3 and 4 adverse events: Dyspnea, Grade 3 ([1]; human, in vivo): 1 (3) n (%)
- Grade 3 and 4 adverse events: Dyspnea, Grade 4 ([1]; human, in vivo): 1 (3) n (%)
- Grade 3 and 4 adverse events: Fatigue, Grade 3 ([1]; human, in vivo): 1 (3) n (%)
- Grade 3 and 4 adverse events: Fatigue, Grade 4 ([1]; human, in vivo): 0 (0) n (%)
- Grade 3 and 4 adverse events: Fatigue, Grades 3-4 ([1]; human, in vivo): 1 (3) n (%)
- Grade 3 and 4 adverse events: Febrile neutropenia, Grade 3 ([1]; human, in vivo): 1 (3) n (%)
- Grade 3 and 4 adverse events: Febrile neutropenia, Grade 4 ([1]; human, in vivo): 0 (0) n (%)
- Grade 3 and 4 adverse events: Febrile neutropenia, Grades 3-4 ([1]; human, in vivo): 1 (3) n (%)
- Grade 3 and 4 adverse events: Gastrointestinal hemorrhage, Grade 3 ([1]; human, in vivo): 1 (3) n (%)
- Grade 3 and 4 adverse events: Gastrointestinal hemorrhage, Grade 4 ([1]; human, in vivo): 0 (0) n (%)
- Grade 3 and 4 adverse events: Gastrointestinal hemorrhage, Grades 3-4 ([1]; human, in vivo): 1 (3) n (%)
- Grade 3 and 4 adverse events: Hemoglobin decreased, Grade 3 ([1]; human, in vivo): 1 (3) n (%)
- Grade 3 and 4 adverse events: Hemoglobin decreased, Grade 4 ([1]; human, in vivo): 0 (0) n (%)
- Grade 3 and 4 adverse events: Hemoglobin decreased, Grades 3-4 ([1]; human, in vivo): 1 (3) n (%)
- maximum tolerated dose (MTD) ([1]; i.v. push on 5 consecutive days within 14-day cycles): 15 mg/m^2
- DLTs in the initial seven dose cohorts ([1]; in vivo): No DLTs were observed
- Subjects achieving objective tumor responses ([2]; 28 of 29 patients evaluable, all responders treated at 11 mg/m^2 and higher): Four
- Subjects with stable disease ([2]; across all dose cohorts and diagnoses): nine
- Patients with progressive disease while on study ([2]; all cohorts): 15 patients
- Average duration on therapy of subjects with stable disease ([2]; eight cycles): 116 days
- IgA level by the end of the fifth cycle ([2]; person with IgA MM, 11 mg/m^2): 235 mg/dL
- IgA level within two cycles (10 doses) ([2]; person with IgA MM, 11 mg/m^2, from 709 mg/dL): 297 mg/dL
- reduction in serum M-protein ([2]; person with Waldenström's macroglobulinemia, after two cycles of 15 mg/m^2): 25%
- Objective responses in subjects with plasma cell dyscrasias ([2]; treated at or above 11 mg/m^2, two MM, one Waldenström's macroglobulinemia): Three of six
- Proteasome (chymotrypsin-like activity) inhibition [3]: > 80%
- Proteasome (chymotrypsin-like activity) inhibition [4]: > 80%
- autocrine- and cytokine-dependent proliferation [5]: inhibited autocrine- and cytokine-dependent proliferation
- Time for serum concentrations to approach the limit of assay detection [6]: ≤ 1 h
- Proliferation and apoptosis [7]: inhibited proliferation and induced apoptosis
